According to ChEMBL document CHEMBL3352332, “Synthesis and SAR study of novel anticancer and antimicrobial naphthoquinone amide derivatives” (Bioorg Med Chem Lett, 2014):
pIC50: −log10 of the molar value. Converted amounts (≈) assume the structure as drawn. The source made the active and inactive calls. The calls are words filed in the database; no cut-off is given here.

Legend:
Pseudomonas aeruginosa = assay: Antibacterial activity against Pseudomonas aeruginosa MTCC 201 at 100 ug/well after 24 hrs by well diffusion assay; assay type: functional
In short: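 17 h bacterial cultures swabbed onto Mueller Hinton agar; after 10 min wells were cut with a cork borer and loaded with compound from a 10 mg/mL stock, with a DMSO control. Plates were held at 37 °C for 24 h, and susceptibility was read as the diameter of the zone of inhibition in mm.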

HeLa = assay: Cytotoxicity against human HeLa cells assessed as reduction in cell viability after 48 hrs by MTT assay; assay type: functional, cell-based
Candida albicans [1] = assay: Antifungal activity against fluconazole-resistant Candida albicans by NCCLS method; assay type: functional
Staphylococcus aureus [2] = assay: Antibacterial activity against methicillin-resistant Staphylococcus aureus by NCCLS method; assay type: functional
Candida albicans [3] = assay: Antifungal activity against fluconazole-resistant Candida albicans at 100 ug/well after 24 hrs by well diffusion assay; assay type: functional; details: for zone of inhibition at 100 µg/disc: read-out: DIZ
In short: (§1)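 Agar well diffusion on Mueller Hinton agar: 17 h cultures swabbed over the surface, wells cut with a cork borer after 10 min. Each well loaded with 10 µl of a 10 mg/mL DMSO stock (100 µg/well), with a DMSO control well. Plates incubated at 37 °C for 24 h. Zone of inhibition diameter measured in mm.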

SAS = assay: Cytotoxicity against human SAS cells assessed as reduction in cell viability after 48 hrs by MTT assay; assay type: functional, cell-based
Staphylococcus aureus [4] = assay: Antibacterial activity against methicillin-resistant Staphylococcus aureus at 100 ug/well after 24 hrs by well diffusion assay; assay type: functional; details: for zone of inhibition at 100 µg/disc: read-out: DIZ; in short: as §1

Row | SMILES | diameter of the inhibition zone (DIZ) (Pseudomonas aeruginosa) | pIC50 (HeLa) | MIC (Candida albicans [1]) | MIC (Staphylococcus aureus [2]) | zone of inhibition at 100 µg/disc (Candida albicans [3]) | pIC50 (SAS) | zone of inhibition at 100 µg/disc (Staphylococcus aureus [4]) | diameter of the inhibition zone (DIZ) (Candida albicans [3]) | diameter of the inhibition zone (DIZ) (Staphylococcus aureus [4]) | zone of inhibition at 100 µg/disc (Pseudomonas aeruginosa; MTCC 201, 24 h, read-out: DIZ)
1 | COC(=O)[C@H](CC(C)C)NC(=O)CSC1=C(OC)C(=O)c2ccccc2C1=O | inactive | 4.20 | 62.5 µg/mL (≈ 154 µM) | 7.8 µg/mL (≈ 19.2 µM) | 19 mm | 4.59 | 21 mm |  |  | 
2 | CC[C@H](C)[C@H](NC(=O)CSC1=CC(=O)c2cccc(OC)c2C1=O)C(=O)OC | inactive | 4.02 | 15.6 µg/mL (≈ 38.5 µM) | 15.6 µg/mL (≈ 38.5 µM) | 15 mm | 4.20 | 19 mm |  |  | 
3 | COC(=O)CNC(=O)CSC1=C(C)C(=O)c2ccccc2C1=O | inactive |  | 15.6 µg/mL (≈ 46.8 µM) | 15.6 µg/mL (≈ 46.8 µM) | 22 mm |  | 23 mm |  |  | 
4 | COC(=O)CNC(=O)CSC1=CC(=O)c2cccc(OC)c2C1=O | inactive | < 4.00 | 7.9 µg/mL (≈ 22.6 µM) | 3.9 µg/mL (≈ 11.2 µM) | 19 mm | < 4.00 | 19 mm |  |  | 
5 | O=C1C=C(O)C(=O)c2ccccc21 [LAWSONE] | inactive | < 4.00 | 250 µg/mL (≈ 1440 µM) | 125 µg/mL (≈ 718 µM) | 14 mm | < 4.00 | 12 mm |  |  | 
6 | COC(=O)[C@@H](NC(=O)CSC1=C(C)C(=O)c2ccccc2C1=O)C(C)C | inactive | 4.70 | 15.6 µg/mL (≈ 41.6 µM) | 15.6 µg/mL (≈ 41.6 µM) | 19 mm | 4.80 | 19 mm |  |  | 
7 | COC(=O)[C@H](Cc1ccccc1)NC(=O)CSC1=CC(=O)c2cccc(OC)c2C1=O | inactive | 4.24 | 7.8 µg/mL (≈ 17.7 µM) | 7.8 µg/mL (≈ 17.7 µM) | 17 mm | 4.40 | 15 mm |  |  | 
8 | COC(=O)[C@H](C)NC(=O)CSC1=C(C)C(=O)c2cccc(OC)c2C1=O | inactive |  | 125 µg/mL (≈ 331 µM) | 125 µg/mL (≈ 331 µM) | 18 mm |  | 18 mm |  |  | 
9 | COC(=O)[C@@H](NC(=O)CSC1=CC(=O)c2cccc(OC)c2C1=O)C(C)C | inactive | < 4.00 | 15.6 µg/mL (≈ 39.9 µM) | 15.6 µg/mL (≈ 39.9 µM) | 12 mm | 4.35 | 15 mm |  |  | 
10 | O=C1C=CC(=O)c2c(O)cccc21 | inactive |  |  |  |  |  |  | inactive | inactive | 
11 | CC1=CC(=O)c2c(O)cccc2C1=O [PLUMBAGIN] | inactive | 4.59 | 125 µg/mL (≈ 664 µM) | 125 µg/mL (≈ 664 µM) | 12 mm | 5.52 | 12 mm |  |  | 
12 | OC(Cn1cncn1)(Cn1cncn1)c1ccc(F)cc1F | inactive |  |  |  |  |  |  | inactive | inactive | 
13 | CC[C@H](C)[C@H](NC(=O)CSC1=C(OC)C(=O)c2ccccc2C1=O)C(=O)OC | inactive | 4.09 | 7.8 µg/mL (≈ 19.2 µM) | 7.8 µg/mL (≈ 19.2 µM) | 12 mm | 4.22 | 15 mm |  |  | 
14 | COC(=O)CCCNC(=O)CSC1=CC(=O)c2cccc(OC)c2C1=O | inactive |  |  |  |  |  | 12 mm | inactive |  | 
15 | COC(=O)[C@H](Cc1ccccc1)NC(=O)CSC1=C(C)C(=O)c2ccccc2C1=O | inactive |  | 15.6 µg/mL (≈ 36.8 µM) | 15.6 µg/mL (≈ 36.8 µM) | 16 mm |  | 13 mm |  |  | 
16 | COC(=O)[C@H](C)NC(=O)CSC1=C(OC)C(=O)c2ccccc2C1=O | inactive | 4.41 | 62.5 µg/mL (≈ 172 µM) | 62.5 µg/mL (≈ 172 µM) | 26 mm | 4.85 | 19 mm |  |  | 
17 | CC[C@H](C)[C@H](NC(=O)CSC1=C(C)C(=O)c2ccccc2C1=O)C(=O)OC | inactive |  | 15.6 µg/mL (≈ 40.1 µM) | 15.6 µg/mL (≈ 40.1 µM) | 19 mm |  | 16 mm |  |  | 

Row | SMILES | diameter of the inhibition zone (DIZ) (Pseudomonas aeruginosa) | pIC50 (HeLa) | MIC (Candida albicans [1]) | MIC (Staphylococcus aureus [2]) | zone of inhibition at 100 µg/disc (Candida albicans [3]) | pIC50 (SAS) | zone of inhibition at 100 µg/disc (Staphylococcus aureus [4]) | diameter of the inhibition zone (DIZ) (Candida albicans [3]) | diameter of the inhibition zone (DIZ) (Staphylococcus aureus [4]) | zone of inhibition at 100 µg/disc (Pseudomonas aeruginosa; MTCC 201, 24 h, read-out: DIZ)
18 | CN[C@@H]1[C@H](O[C@H]2[C@H](O[C@H]3[C@H](O)[C@@H](O)[C@H](N=C(N)N)[C@@H](O)[C@@H]3N=C(N)N)O[C@@H](C)[C@]2(O)C=O)O[C@@H](CO)[C@H](O)[C@H]1O [STREPTOMYCIN] |  |  |  | 3.9 µg/mL (≈ 6.71 µM) |  |  | 24 mm | inactive |  | 13 mm
19 | COC(=O)[C@H](CC(C)C)NC(=O)CSC1=CC(=O)c2cccc(OC)c2C1=O | inactive |  | 7.8 µg/mL (≈ 19.2 µM) | 7.8 µg/mL (≈ 19.2 µM) | 12 mm |  | 11 mm |  |  | 
20 | CC[C@H](C)[C@H](NC(=O)CSC1=C(C)C(=O)c2cccc(OC)c2C1=O)C(=O)OC | inactive |  |  |  |  |  |  | inactive | inactive | 
21 | COC(=O)[C@H](Cc1ccccc1)NC(=O)CSC1=C(OC)C(=O)c2ccccc2C1=O | inactive |  |  | 62.5 µg/mL (≈ 142 µM) |  |  | 14 mm | inactive |  | 
22 | CC1=CC(=O)c2ccccc2C1=O [MENADIONE] | inactive | 4.74 | 15.6 µg/mL (≈ 90.6 µM) | 15.6 µg/mL (≈ 90.6 µM) | 11 mm | 4.85 | 11 mm |  |  | 
23 | COC(=O)CNC(=O)CSC1=C(OC)C(=O)c2ccccc2C1=O | inactive | 4.11 | 15.6 µg/mL (≈ 44.7 µM) | 15.6 µg/mL (≈ 44.7 µM) | 16 mm | 4.92 | 17 mm |  |  | 
24 | COC(=O)CNC(=O)CSC1=C(C)C(=O)c2cccc(OC)c2C1=O | inactive |  | 125 µg/mL (≈ 344 µM) | 125 µg/mL (≈ 344 µM) | 21 mm |  | 20 mm |  |  | 
25 | COC(=O)[C@@H](NC(=O)CSC1=C(C)C(=O)c2cccc(OC)c2C1=O)C(C)C | inactive |  | 7.8 µg/mL (≈ 19.2 µM) | 15.6 µg/mL (≈ 38.5 µM) | 13 mm |  | 12 mm |  |  | 
26 | COC(=O)CCCNC(=O)CSC1=C(C)C(=O)c2ccccc2C1=O | inactive |  | 15.6 µg/mL (≈ 43.2 µM) | 15.6 µg/mL (≈ 43.2 µM) | 12 mm |  | 13 mm |  |  | 
27 | COC(=O)CCCNC(=O)CSC1=C(OC)C(=O)c2ccccc2C1=O | inactive | 4.62 | 15.6 µg/mL (≈ 41.3 µM) | 15.6 µg/mL (≈ 41.3 µM) | 26 mm | 4.61 | 26 mm |  |  | 
28 | COC(=O)[C@@H](NC(=O)CSC1=C(OC)C(=O)c2ccccc2C1=O)C(C)C | inactive | 4.03 | 15.6 µg/mL (≈ 39.9 µM) | 15.6 µg/mL (≈ 39.9 µM) | 20 mm | 4.25 | 18 mm |  |  | 
29 | COC(=O)[C@H](C)NC(=O)CSC1=CC(=O)c2cccc(OC)c2C1=O | inactive |  |  | 7.8 µg/mL (≈ 21.5 µM) |  |  | 15 mm | inactive |  | 
30 | COC(=O)[C@H](C)NC(=O)CSC1=C(C)C(=O)c2ccccc2C1=O | inactive |  | 15.6 µg/mL (≈ 44.9 µM) | 15.6 µg/mL (≈ 44.9 µM) | 26 mm |  | 23 mm |  |  | 
31 | COC(=O)[C@H](CC(C)C)NC(=O)CSC1=C(C)C(=O)c2ccccc2C1=O | inactive |  | 15.6 µg/mL (≈ 40.1 µM) | 15.6 µg/mL (≈ 40.1 µM) | 20 mm |  | 18 mm |  |  | 
32 | COC(=O)[C@H](CC(C)C)NC(=O)CSC1=C(C)C(=O)c2cccc(OC)c2C1=O | inactive | < 4.00 | 7.8 µg/mL (≈ 18.6 µM) | 7.8 µg/mL (≈ 18.6 µM) | 25 mm | 4.11 | 21 mm |  |  | 
33 | COC(=O)[C@H](Cc1ccccc1)NC(=O)CSC1=C(C)C(=O)c2cccc(OC)c2C1=O | inactive | < 4.00 | 125 µg/mL (≈ 276 µM) | 125 µg/mL (≈ 276 µM) | 13 mm | 4.25 | 15 mm |  |  | 
34 | COC(=O)CCCNC(=O)CSC1=C(C)C(=O)c2cccc(OC)c2C1=O | inactive |  | 15.6 µg/mL (≈ 39.9 µM) | 15.6 µg/mL (≈ 39.9 µM) | 21 mm |  | 20 mm |  |  | 
